Experimental findings from the RNAGym collection of RNA variant scans (doi:10.1126/science.aae0568) are described below.

To fix the notation:
B1: tRNA (parent)
chain: GUUCCGUUGGCGUAAUGGUAACGCGUCUCCCUCCUAAGGAGAAGACUGCGGGUUCGAGUCCCGUACGGAACG

This sample holds only a part of the variants without activity.

In this series the parent is B1. Nature of the series: yeast fitness relative to wild type (ratio to wild type); higher = fitter; tRNA-Arg(CCU), competitive growth, 37 C, YPD. In a few lines: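 Amplicons of the tRNA-Arg(CCU) gene were sequenced, 100-nucleotide paired-end, from the start population and from each end population of a pooled yeast competition. The competition, in six parallel replicates, lasted 24 hours in YPD at 37°C. Fitness relative to wild type was calculated from changes in genotype frequencies. Genotypes had to have ≥ 100 starting reads, and estimates < 0.5 were set to 0.5.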
In the case of GUUCCGUUGGCGUAAUGGUCACGCGUCUCCCUCUUAAGGGGAAGACUGCGGGUUCGCGUCCCGUACCGAACG [A20C C34U A40G A57C G67C], the yeast fitness is no more than 0.5. Then GUUCCGUUGGCGUAAUGGUAACGCGUCUCCGUCUUAAGGAGUAGACUGCGGGUUCGAGUCCCGUACGGACCG [C31G C34U A42U A70C], with no more than 0.5; and GAUCCGUUGGCGUCAUGGUAACGCGUCUCCCUCCUAAGGAGAAGACUCCGGGUUCGAGUCCCGUACGGAACG [U2A A14C G48C], with no more than 0.5.

Turning to GUUCCGUUGGCGUAAUGGUAACGUGUCUCCCUCUUAAGGGGAAGACUGCAGGUUGGAGUCCCGUACGGAACG [C24U C34U A40G G50A C55G], the yeast fitness was no more than 0.5. Then GUUCCGUUGGCGUAUUGGUAACGCGUCUCCUUCCUAAGGAGAAGACUGCGGAUUCGAGUCCCGUACGGAACG [A15U C31U G52A], with 0.576; and GUUCCGUUGGCGUAGUGGCAGCGCGUCUCCCUCCUAAGGAGAAGACUGCGGGUUCGAGUCCCGUACGGAACG [A15G U19C A21G], with 0.656; and GUUCCGUUGGUGUAAUGGUAACGCGUCUCCCUCCUAAGGAGAAGACUGCGGGUUCGAGUCCUGUACGGAACG [C11U C62U], with 0.943. With GUUCCGUUGGCGUGAUGGUAACGUGUCUCCCUCCUAAGGAGAAGACUGCGGGUUCGAGUCCCCUACGGAACG [A14G C24U G63C] the figure was no more than 0.5. Then GUUCCGUUGGCGUAAUGGUAACGGGUCUCCCUCCUAAGGAGAAGACUGCGGGUUCGUAUCCCGUUCGGAACG [C24G A57U G58A A65U], with no more than 0.5; and GUUCCGUGGGCAUAAUGGUAACGCGUCUCCCUCCUAAGGAGAAGACUGCCGCUUUGAGUCCCGUACGGAACG [U8G G12A G50C G52C C55U], with 0.618.

GUUCCGUUGGCGUAAUGGUAACGCGUCUACCUCCUAAGGAGAAGACUGCGGGUUCGAGUCCCAUACGGAACG [C29A G63A]: the yeast fitness amounted to 0.623. For the variant GUUCCGUUGGCGUAAUGGUAAGGCGUCUCGCUCCUAAGGAGAAGACUGCGGGUUCGAGUCCCGUACGGAACG [C22G C30G], the yeast fitness turned out to be 0.591.

For GUUCCGUUGGCGAAAUGGUAGCGCGUCUCCCUCCUAAGGAGAAGACUGCGGGUUCGAGUCCCAUACGGAACG [U13A A21G G63A], the yeast fitness came to 0.652. With GUUCGGUUGGUGUUAUGGUAACGCGUCUCCCUCCUAUGGAGAAGCCUGCGGGUUCGAGUCCCGUACGGAACG [C5G C11U A14U A37U A45C] the figure was no more than 0.5; with GUUCCGUUGGCGUAAUGGUAACGCGUCUCCCACCUAACGAGAAGACUGCGGGUUCGAGUCCCGUACGGAACG [U32A G38C], 0.652; with GUUCCGUUGGCGUAAUGGUAACGCGUCUCCCUCUUAAGGAGAAGACUGCGGGUUCGAGUCCCGUCCCGAACG [C34U A65C G67C], no more than 0.5. With GUUCCGCUGGCCUAAUGGUAACGCGUCUCCCUCCUAAGGAGAAGACUGCGGGUUCGAGUCCCGUACGGAACG [U7C G12C] the figure was 0.914. With GUUCCGUUGGCGUAAUGGUACCGAGUCUCCCUCCUAAGAAGAAGACUGCGGGUUCCAGUCCCGUACGGUACG [A21C C24A G39A G56C A69U] the figure was no more than 0.5; with GUUCCGUUGGCGUAAUGGUAACGCGUCUCCCUUCUAAGGAGAAGAAUGCGGGUUCGAGUCCCGUACGGAACG [C33U C46A], 0.821. With GUUCCGUUGGUGUAAUGGUAACGCGUCUCCCUCCUAAGGAGAAGACUAAGGGUACGAGUCCCGUACGGAACG [C11U G48A C49A U54A], the yeast fitness was no more than 0.5. With GUUCCGUUGGCGUAAUGGUAACGCGUCUCCCUCCUAAGGAGAAGACUGCGGGUUCCAGUCCCGUAAGGAACG [G56C C66A] the figure was 0.567.

Consider GUUCCGUUGGCGUAAUGGUAACGAGUCUCCCUCCUAAGGAGAAGACUGCGGGUUCGAGUCCCGUACGGACCG [C24A A70C], for which the yeast fitness is 0.8. Then GUUCCGUUGGCGUAAUGGUAACGCGUCUCCCUCCUAAGGAGAAGACUGCAGGUUCGAGUCCAGUAGGGAACG [G50A C62A C66G], with no more than 0.5. Regarding GUUCCAUUGGUGUAAUGGUAAGGCGUCUCCCUCCUAAGGAGAAGACAGCGGGUUCGAGUUCCGUACGGAACG [G6A C11U C22G U47A C60U], the yeast fitness is no more than 0.5. Then GUUCCGUUGGCGUAAUGGUAACGUGUCUCCCGCCUAAGGAGAAGACUGCGGCUUCGAGUCCCAUACGCAACG [C24U U32G G52C G63A G68C], with no more than 0.5; and GUUUGGCUGGCGUAAUGGUAACGGGUCUCCCUCCUAAGGAGACGACUGCGGGUUCGAGUCCCGUACGGAACG [C4U C5G U7C C24G A43C], with no more than 0.5. With GUUCCGUUGGCGUAAUGGUAACGCGUCUCCCUCCUAAGGAGAUGACUGUGGGUUCGAGUCCUGUACGGAACG [A43U C49U C62U], the yeast fitness was found to be 0.79. With GUUCCGUUGGCGUAAUGGUCACGCGUCUCCCUCUUAAGGAGAAGACGGCGGGUUCGAGUUCGGUACGGAACG [A20C C34U U47G C60U C62G] the figure was no more than 0.5. Then GUUCCGUUGGCGUUAUGGUAACGCGUGUCCCUCCUAAGGAGAAGACUGCGGGUUCGUGUCCCGUACGGAACG [A14U C27G A57U], with 0.527; and GUUCCGUUGGCGUACUGGUAACGCGUCUCCCUCCUAAGGAGAAGACUGUGGGUUCGAGUCCCGUACGGGACG [A15C C49U A69G], with no more than 0.5. Then GUUCCGUUGGCGUAAUGGUAAGCCGUCUCCCUCCUAAGGAGAAGACUGCCGGUUAGAGUACCGUACGGAACG [C22G G23C G50C C55A C60A], with no more than 0.5; and GUUCCGUUGGCGUAGUGGUAACGCGUCUCCCUCCUAAGGAGAAGACUGCGGCUUCGAGUCCCGUACGGAUCG [A15G G52C A70U], with no more than 0.5. In the case of GUUCCGUUGGCGUAAAGGUAACGCGUCUCCCUCCUAAGGAGAAGACUGCGGGUUCGUGUCCCGUACGGAACG [U16A A57U], the yeast fitness turned out to be 0.732. In the case of GUUCCGUUGACGUAAUGGUAACGAGUCUCCCUCCUAAGGAGACGACUGCGGGUUCGAGUCCCGUACGGAACG [G10A C24A A43C], the yeast fitness was no more than 0.5. Consider GUUCCGGUGGCGUAAUGGUAACGCGUCUCCCUCCUAAGGAGAAGACUGCGGGUUCGAGUCCCGUAAGGAACG [U7G C66A], for which the yeast fitness was found to be 0.573. Take GUUCCGUUGGCGAAAUGGUUACGCGUUUCCCUCCUAAGGAGGAGACUGCGGGUUCGAGUCCCGUACGGAACG [U13A A20U C27U A42G]: the yeast fitness was no more than 0.5. With GUUCGGUUGGCGUAAUGGUAACGCGCCUCCCUCGUAAGGAGAAGACUGCGGGUUAGAGUCCCGUACGGUACG [C5G U26C C34G C55A A69U] the figure was no more than 0.5.
